Experiment [1] relates to Prevotella melaninogenica. Put plainly: Antibacterial activity against Prevotella melaninogenica assessed as resistant isolates by CLSI agar dilution method in presence of clavulanate. In kind it is functional. In outline:
(§1)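 207 nonduplicate anaerobic blood isolates from patients with bloodstream infections at NTUH, collected January–December 2006. MICs were determined by agar dilution following CLSI guidelines. Inocula were applied with a Steers replicator onto supplemented Brucella blood agar and incubated 48 h at 35°C in an anaerobic chamber. MIC was the lowest concentration inhibiting growth. B. fragilis ATCC 25285, B. thetaiotaomicron ATCC 29741 and E. lentum ATCC 43055 served as controls in each run.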
(In general: In agar dilution, organisms are placed on agar that contains the substance at set levels.)

The test system of experiment [2] is Parvimonas micra. Put plainly: Antibacterial activity against beta-lactamase producing Micromonas micros assessed as susceptible isolates by CLSI agar dilution method in presence of clavulanate. It counts as functional. The essentials:
(§2)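 CLSI agar dilution MICs for anaerobic blood isolates (nonduplicate) collected from bloodstream-infection patients at a Taiwanese tertiary hospital, January–December 2006. Isolates were spotted by Steers replicator onto supplemented Brucella blood agar and incubated anaerobically for 48 h at 35°C. MIC was the lowest drug concentration inhibiting growth. Each run included B. fragilis ATCC 25285, B. thetaiotaomicron ATCC 29741 and E. lentum ATCC 43055 as quality-control strains.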

In experiment [3] the test system is Peptoniphilus asaccharolyticus. Put plainly: Antibacterial activity against beta-lactamase producing Peptoniphilus asaccharolyticus assessed as resistant isolates by CLSI agar dilution method in presence of clavulanate. It counts as functional. The essentials: as §1
Experiment [4] concerns Parvimonas micra. Put plainly: Antibacterial activity against beta-lactamase producing Micromonas micros assessed as resistant isolates by CLSI agar dilution method in presence of clavulanate. It counts as functional. In outline:
as §1

Experiment [5] concerns Bacteroides thetaiotaomicron. Put plainly: Antibacterial activity against beta-lactamase producing Bacteroides thetaiotaomicron by CLSI agar dilution method in presence of clavulanate. In kind it is functional. In outline: (§3)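 Agar dilution per CLSI guidelines on nonduplicate anaerobic bloodstream isolates collected at NTUH, January to December 2006. Isolates were spotted by Steers replicator onto supplemented Brucella blood agar and incubated anaerobically for 48 h at 35°C. MIC was the lowest drug concentration that inhibited growth. B. fragilis ATCC 25285, B. thetaiotaomicron ATCC 29741 and E. lentum ATCC 43055 were run as QC in each run.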

The test system of the next experiment is Veillonella parvula. Put plainly: Antibacterial activity against Veillonella parvula by CLSI agar dilution method in presence of clavulanate. In kind it is functional. The essentials:
as §3

For experiment [6], the system named is Bacteroides fragilis. Put plainly: Antibacterial activity against Bacteroides fragilis by CLSI agar dilution method in presence of clavulanate. It counts as functional. The essentials:
as §3

Experiment [7] deals with Prevotella melaninogenica. Put plainly: Antibacterial activity against Prevotella melaninogenica assessed as susceptible isolates by CLSI agar dilution method in presence of clavulanate. In kind it is functional. In outline:
as §3

The test system of experiment [8] is Fusobacterium varium. Put plainly: Antibacterial activity against Fusobacterium varium assessed as susceptible isolates by CLSI agar dilution method in presence of clavulanate. In kind it is functional. The essentials:
as §3

For experiment [9], the system named is Peptostreptococcus anaerobius. Put plainly: Antibacterial activity against beta-lactamase producing Peptostreptococcus anaerobius assessed as susceptible isolates by CLSI agar dilution method in presence of clavulanate. It counts as functional. The essentials: as §2
Experiment [10] concerns Clostridium septicum. Put plainly: Antibacterial activity against beta-lactamase producing Clostridium septicum assessed as resistant isolates by CLSI agar dilution method in presence of clavulanate. In kind it is functional. The essentials:
as §1

The next experiment relates to Clostridium tertium. Put plainly: Antibacterial activity against beta-lactamase producing Clostridium tertium by CLSI agar dilution method in presence of clavulanate. It counts as functional. In outline:
as §2

In another experiment the test system is Fusobacterium mortiferum. Put plainly: Antibacterial activity against Fusobacterium mortiferum assessed as susceptible isolates by CLSI agar dilution method. In kind it is functional.
In experiment [11] the test system is Finegoldia magna. Put plainly: Antibacterial activity against beta-lactamase producing Finegoldia magna by CLSI agar dilution method in presence of Tazobactam. In kind it is functional. The essentials: as §2
For experiment [12], the system named is Fusobacterium necrophorum. Put plainly: Antibacterial activity against Fusobacterium necrophorum assessed as resistant isolates by CLSI agar dilution method. In kind it is functional.
For experiment [13], the system named is Bacteroides fragilis. Put plainly: Antibacterial activity against Bacteroides fragilis by CLSI agar dilution method in presence of Tazobactam. In kind it is functional. The essentials: as §3
The test system of experiment [14] is Finegoldia magna. Put plainly: Antibacterial activity against beta-lactamase producing Finegoldia magna assessed as resistant isolates by CLSI agar dilution method. In kind it is functional.
For experiment [15], the system named is Phocaeicola vulgatus. Put plainly: Antibacterial activity against beta-lactamase producing Bacteroides vulgatus assessed as susceptible isolates by CLSI agar dilution method. It counts as functional.
In experiment [16] the test system is Clostridium paraputrificum. Put plainly: Antibacterial activity against beta-lactamase producing Clostridium paraputrificum assessed as resistant isolates by CLSI agar dilution method. It counts as functional.
Experiment [17] deals with Peptoniphilus asaccharolyticus. Put plainly: Antibacterial activity against beta-lactamase producing Peptoniphilus asaccharolyticus assessed as resistant isolates by CLSI agar dilution method. In kind it is functional.
Experiment [18] has as its system Phocaeicola vulgatus. Put plainly: Antibacterial activity against beta-lactamase producing Bacteroides vulgatus assessed as resistant isolates by CLSI agar dilution method. In kind it is functional.
Experiment [19] deals with Bacteroides thetaiotaomicron. Put plainly: Antibacterial activity against beta-lactamase producing Bacteroides thetaiotaomicron assessed as resistant isolates by CLSI agar dilution method in presence of Tazobactam. It counts as functional. In outline:
as §1

In experiment [20] the test system is Prevotella melaninogenica. Put plainly: Antibacterial activity against Prevotella melaninogenica assessed as susceptible isolates by CLSI agar dilution method in presence of Tazobactam. In kind it is functional. In outline:
as §3

The subject of the next experiment is Bacteroides caccae. Put plainly: Antibacterial activity against beta-lactamase producing Bacteroides caccae assessed as resistant isolates by CLSI agar dilution method in presence of Tazobactam. It counts as functional. In outline:
as §1

Another experiment deals with Fusobacterium nucleatum. Put plainly: Antibacterial activity against Fusobacterium nucleatum assessed as resistant isolates by CLSI agar dilution method. It counts as functional.
The subject of experiment [21] is Bacteroides thetaiotaomicron. Put plainly: Antibacterial activity against beta-lactamase producing Bacteroides thetaiotaomicron by CLSI agar dilution method. It counts as functional.
Experiment [22] deals with Fusobacterium varium. Put plainly: Antibacterial activity against Fusobacterium varium assessed as susceptible isolates by CLSI agar dilution method. It counts as functional.
A further experiment has as its system Prevotella buccae. Put plainly: Antibacterial activity against Prevotella buccae assessed as resistant isolates by CLSI agar dilution method. In kind it is functional, Segatella buccae.
Experiment [23] deals with Clostridium septicum. Put plainly: Antibacterial activity against beta-lactamase producing Clostridium septicum by CLSI agar dilution method in presence of Tazobactam. In kind it is functional. In outline: as §2
Experiment [24] relates to Peptoniphilus asaccharolyticus. Put plainly: Antibacterial activity against beta-lactamase producing Peptoniphilus asaccharolyticus by CLSI agar dilution method. It counts as functional.
For experiment [25], the system named is Clostridium septicum. Put plainly: Antibacterial activity against beta-lactamase producing Clostridium septicum assessed as resistant isolates by CLSI agar dilution method. In kind it is functional.
The subject of experiment [26] is Fusobacterium varium. Put plainly: Antibacterial activity against Fusobacterium varium assessed as resistant isolates by CLSI agar dilution method in presence of Tazobactam. In kind it is functional. The essentials: as §1
Experiment [27] deals with Prevotella melaninogenica. Put plainly: Antibacterial activity against Prevotella melaninogenica assessed as resistant isolates by CLSI agar dilution method. It counts as functional.

Values after ≈ are worked out from the molar mass of the structure shown. Bounds are passed on as bounds.

Take `CC1(C)S[C@@H]2[C@H](NC(=O)[C@H](N)c3ccc(O)cc3)C(=O)N2[C@H]1C(=O)O` [AMOXICILLIN]: the Activity in [1] was found to be 6%; with Parvimonas micra [2], 94%; in experiment [3], 3%; in the experiment on Parvimonas micra [4], 3%; in [7], 81%; in the experiment on Fusobacterium varium [8], 89%. For the same molecule, the results for the Activity (in experiment [9]; in the experiment with Clostridium septicum [10]) were 94% and 4%, respectively. For the same molecule, the minimum inhibitory concentration (MIC) (as a rule, the smallest concentration in the dilution series that meets the test's criterion for growth inhibition) in experiment [5] amounted to 4 µg/mL; in the experiment with Veillonella parvula, 0.12 µg/mL. For the same molecule, the MIC50 – broadly, the lowest concentration that inhibits either 50% of growth or 50% of the strains tested, depending on the study – in [5] stood at 4 µg/mL; with Bacteroides fragilis [6] it was 4 µg/mL; with Clostridium tertium, 0.5 µg/mL. For the same molecule, the figures for the MIC90 (in experiment [5]; with Bacteroides fragilis [6]; in the experiment with Clostridium tertium) were 32 µg/mL, 32 µg/mL and 2 µg/mL, respectively.
For the molecule `CCN1CCN(C(=O)N[C@@H](C(=O)N[C@@H]2C(=O)N3[C@@H]2SC(C)(C)[C@@H]3C(=O)O)c2ccccc2)C(=O)C1=O` [PIPERACILLIN], the Activity in the experiment on Fusobacterium mortiferum worked out at 90%; in experiment [12], 10%; in the experiment with Finegoldia magna [14], 3%; in the experiment on Phocaeicola vulgatus [15] it was 35%; in experiment [16] it was 0%; in experiment [17], 3%. Moreover, the Activity in the experiment with Phocaeicola vulgatus [18] worked out at 65%; in experiment [19], 0%; in experiment [20], 100%; with Bacteroides caccae, 4%; in the experiment with Fusobacterium nucleatum it was 10%; in the experiment on Fusobacterium varium [22], 90%. For the same molecule, the Activity in the experiment on Prevotella buccae was 22%; in the experiment on Clostridium septicum [25] it was 0%; with Fusobacterium varium [26] it was 0%; in experiment [27], 22%. In addition, the MIC in the experiment on Finegoldia magna [11] was found to be 0.03 µg/mL. The MIC50 in the experiment with Finegoldia magna [11] amounted to 0.03 µg/mL; with Bacteroides fragilis [13], 1 µg/mL; in [21], 32 µg/mL (≈ 61.8 µM); in the experiment with Clostridium septicum [23], 0.5 µg/mL; in experiment [24], 0.12 µg/mL (≈ 0.232 µM). Besides, the MIC90 (commonly an inhibitory concentration at the 90% level, which refers to growth in some studies and to a panel of isolates in others) in the experiment with Finegoldia magna [11] is 2 µg/mL; in the experiment with Bacteroides fragilis [13], 8 µg/mL; in experiment [21] it was over 128 µg/mL; in the experiment on Clostridium septicum [23], 2 µg/mL; in experiment [24] it was 8 µg/mL (≈ 15.5 µM).
